Experimental data published in article PMC7108400 (Leukemia research, 2019).

Experiments:
[1] = Dose-limiting toxicities and MTD/RP2D determination; assay type: in vivo
[2] = Panobinostat plasma pharmacokinetics, cycle 1 day 8, non-compartmental; assay type: in vivo, human; settings: for CL/F / AUC / AUC(0-t) / Vd/F: geometric mean (%CV); for Cmax / AUC / AUC(0-t) / half-life / Tmax / Vd/F: human, plasma, oral; for AUC: AUC0inf; for half-life: T1/2, Median (range); for Tmax: Median (range); for Vd/F: Vz/F
Method in brief: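 Adults <65 y with newly diagnosed high-risk AML received oral HDAC-inhibitor test compound thrice weekly from day 8, after idarubicin 12 mg/m²/d IV (days 1–3) and ara-C 100 mg/m²/d continuous IV (days 1–7). On cycle 1 day 8, 3 mL blood was drawn pre-dose and at 0.5–28 h. Plasma parameters were derived non-compartmentally; geometric mean (%CV) excluded zero concentrations, and Tmax is median (range).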

[3] = tested on: newly diagnosed primary or secondary high-risk AML; assay: Anti-leukemic efficacy; assay type: in vivo, human; settings: for ORR: 20-mg dose level
[4] = 1 in 25 mg and 1 in 20 mg expansion groups
[5] = 20 mg, PAN 20 mg (expansion phase), N=10
[6] = PAN 20 mg (expansion phase), N=12

## Cc1[nH]c2ccccc2c1CCNCc1ccc(/C=C/C(=O)NO)cc1 [panobinostat]
[1]; human, in vivo
  Patients who experienced DLTs during induction: 7 patients
  Recommended phase 2 dose (RP2D) of panobinostat: 20 mg
[1]; patients 18–65 years, staggered schedule with idarubicin and ara-C
  MTD: not reached
[2]; PAN 15 mg, N=10
  CL/F: 295 (54.7) L/h
[2]; PAN 20 mg (expansion phase), N=10
  CL/F: 193 (32.3) L/h
[2]; PAN 20 mg, N=11
  CL/F: 269 (68.2) L/h
[2]; PAN 25 mg, N=8
  Tmax, Median (range): 2.02 [1.25–4.90] h
  CL/F: 294 (44.3) L/h
[2]; 15 mg
  Cmax: 6.03 ng/mL
[2]; 15 mg, PAN 15 mg, N=10
  AUC: 50.8 ng·h/mL
  half-life: 8.74 h
  Tmax: 3 h
  Vd/F: 3920 L
[2]; 15 mg, AUC0–24, PAN 15 mg, N=10
  AUC(0-t): 42.5 ng·h/mL
[2]; 20 mg
  Cmax: 15 ng/mL
[2]; [5]
  AUC: 103 ng·h/mL
  half-life: 7.94 h
  Tmax: 1.98 h
  Vd/F: 1810 L
[2]; 20 mg, PAN 20 mg, N=11
  AUC: 74.3 ng·h/mL
  half-life: 9.7 h
  Tmax: 1.05 h
  Vd/F: 3790 L
[2]; 20 mg, AUC0–24, PAN 20 mg (expansion phase), N=10
  AUC(0-t): 92.7 ng·h/mL
[2]; 20 mg, AUC0–24, PAN 20 mg, N=11
  AUC(0-t): 62.6 ng·h/mL
[2]; 25 mg
  Cmax: 11.2 ng/mL
[2]; 25 mg, PAN 25 mg, N=8
  AUC: 85 ng·h/mL
  half-life: 7.81 h
  Vd/F: 3360 L
[2]; 25 mg, AUC0–24, PAN 25 mg, N=8
  AUC(0-t): 74.6 ng·h/mL
[3]; 15-mg dose group
  Response rate: 81.8%
[3]; 15-mg dose group (3 patients)
  CRi: 27.3%
[3]; 15-mg dose group (6 patients)
  CR: 54.5%
[3]; escalation phase (9 patients)
  ORR: 60%
[3]; expansion phase (6 patients)
  ORR: 50%
[3]; All patients, N=46
  Complete remission (CR): 20 (43.5) n (%)
  Complete remission with incomplete blood count recovery (CRi): 8 (17.4) n (%)
  Partial remission (PR): 2 (4.3) n (%)
  Response rate (CR or CRi): 28 (60.9) n (%)
  Treatment failure: 13 (28.3) n (%)
[3]; PAN 15 mg, N=11
  Complete remission (CR): 6 (54.5) n (%)
  Complete remission with incomplete blood count recovery (CRi): 3 (27.3) n (%)
  Partial remission (PR): 0 (0.0) n (%)
  Response rate (CR or CRi): 9 (81.8) n (%)
  Treatment failure: 1 (9.1) n (%)
[3]; [6]
  Complete remission (CR): 5 (41.7) n (%)
  Complete remission with incomplete blood count recovery (CRi): 1 (8.3) n (%)
  Partial remission (PR): 1 (8.3) n (%)
  Response rate (CR or CRi): 6 (50.0) n (%)
  Treatment failure: 3 (25.0) n (%)
[3]; PAN 20 mg, N=15
  Complete remission (CR): 7 (46.7) n (%)
  Complete remission with incomplete blood count recovery (CRi): 2 (13.3) n (%)
  Partial remission (PR): 0 (0.0) n (%)
  Response rate (CR or CRi): 9 (60.0) n (%)
  Treatment failure: 6 (40.0) n (%)
[3]; PAN 25 mg, N=8
  Complete remission (CR): 2 (25.0) n (%)
  Complete remission with incomplete blood count recovery (CRi): 2 (25.0) n (%)
  Partial remission (PR): 1 (12.5) n (%)
  Response rate (CR or CRi): 4 (50.0) n (%)
  Treatment failure: 3 (37.5) n (%)
[3]; Ten of 46 patients
  Re-induction rate (second induction cycle): 22%
[3]; all 46 patients
  Overall response rate (ORR) (CR or CRi): 60.9%
[3]; all 46 patients (8 patients)
  CR with incomplete count recovery (CRi): 17.4%
[3]; all 46 patients (20 patients)
  Complete remission (CR): 43.5%
[3]; all patients
  Event-free survival at 1-year: 78.3%
[3]; all patients (11 patients)
  Treatment discontinuation due to disease progression: 23.9%
[3]; current study
  Median overall survival: not reached
[3]; inadequate number of events at last censoring
  Median duration of response: not estimable
[4]
  SAE: sepsis: 2 patients
